B1: Osa-1-4 twister ribozyme (parent)
chain: CCGCCUAACACUGCCAAUGCCGGUCCCAAGCCCGGAUAAAAGUGGAGGGGGCGG

In this data set the parent is B1. Kind of data set: self-cleavage, relative activity (ratio to wild type); higher = more cleavage; co-transcriptional. In a few lines:
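In vitro transcription at 37 °C for 2 h allowed the twister ribozyme to cleave itself as it was made. Its 54-nucleotide Oryza sativa template had been synthesised with 97 % wild-type base and 1 % of each other base at the 48 positions downstream of the cleavage site. A template-switching oligonucleotide was used for reverse transcription, followed by PCR amplification and deep sequencing. Whether reads carried upstream sequence set the cleavage status, and relative activity is the fraction cleaved normalised to wild type.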
Take CCGCCUAACACUGCCAAUGCCGAUCCCAAGUCCGGAUAAAAGUGGAGGGGGCGG [C31U G23A]: the self-cleavage came to 0.07. For the variant CCGCCUAACACUGCCAAUGCCGCUCCCAAGUCCGGAUAAAAGUGGAGGGGGCGG [C31U G23C], the self-cleavage stood at 0.04.

Consider CCGCCUAACACUGCCAAUGCCGUUCCCAAGUCCGGAUAAAAGUGGAGGGGGCGG [C31U G23U], for which the self-cleavage is 0.04. Consider CCGCCUAACACUGCCAAUGCCGGCCCCAAGGCCGGAUAAAAGUGGAGGGGGCGG [C31G U24C], for which the self-cleavage was determined as 0.03. For the variant CCGCCUAACACUGCCAAUGCCGGGCCCAAGGCCGGAUAAAAGUGGAGGGGGCGG [C31G U24G], the self-cleavage was 0.02.

Regarding CCGCCUAACACUGCCAAUGCCGGACCCAAGGCCGGAUAAAAGUGGAGGGGGCGG [C31G U24A], the self-cleavage worked out at 0.04. As for CCGCCUAACACUGCCAAUGCCGGUCCCAAGUCCGGAUAAAAGUGCAGGGGGCGG [C31U G45C], the self-cleavage is 0.04. Consider CCGCCUAACACUGCCAAUGCCGGUCCCAAGUCCGGAUAAAAGUGAAGGGGGCGG [C31U G45A], for which the self-cleavage worked out at 0.04.

For CCGCCUAACACUGCCAAUGCCGGUCCCAAGUCCGGAUAAAAGUGUAGGGGGCGG [C31U G45U], the self-cleavage stood at 0.04.

CCGCCUAACACUGCCAAUGCCGGUCCCAAGUCCGGAUAAAAGCGGAGGGGGCGG [C31U U43C]: the self-cleavage came to 0.08.

Consider CCGCCUAACACUGCCAAUGCCGGUCCCAAGUCCGGAUAAAAGAGGAGGGGGCGG [C31U U43A], for which the self-cleavage amounted to 0.17. As to CCGCCUAACACUGCCAAUGCCGGUCCCAAGUCCGGAUAAAAGGGGAGGGGGCGG [C31U U43G], the self-cleavage came out at 0.1. In the case of CCGCCUAACACUGCCAAUGCCGGUCCCAAGUCCGGAUAAAAGUGGAGGCGGCGG [C31U G49C], the self-cleavage came out at 0.05. With CCGCCUAACACUGCCAAUGCCGGUCCCAAGUCCGGAUAAAAGUGGAGGUGGCGG [C31U G49U], the self-cleavage was 0.06. Regarding CCGCCUAACACUGCCAAUGCCGGUCCCAAGUCCGGAUAAAAGUGGAGGAGGCGG [C31U G49A], the self-cleavage turned out to be 0.06. With CCGCCUAACACUGCCAACGCCGGUCCCAAGUCCGGAUAAAAGUGGAGGGGGCGG [C31U U18C], the self-cleavage worked out at 0.87. CCGCCUAACACUGCCAAGGCCGGUCCCAAGUCCGGAUAAAAGUGGAGGGGGCGG [C31U U18G]: the self-cleavage is 0.82. The same measure for CCGCCUAACACUGCCAAAGCCGGUCCCAAGUCCGGAUAAAAGUGGAGGGGGCGG [C31U U18A]: 0.9; for CCGCCUAACACUGCCAAUGCCGGUCCCAAGUCCAGAUAAAAGUGGAGGGGGCGG [C31U G34A]: 0.42; for CCGCCUAACACUGCCAAUGCCGGUCCCAAGUCCUGAUAAAAGUGGAGGGGGCGG [C31U G34U]: 0.56. With CCGCCUAACACUGCCAAUGCCGGUCCCAAGUCCCGAUAAAAGUGGAGGGGGCGG [C31U G34C], the self-cleavage worked out at 0.24. On to CCGCCUAACACUACCAAUGCCGGUCCCAAGUCCGGAUAAAAGUGGAGGGGGCGG [C31U G13A], for which the self-cleavage stood at 0.89. Turning to CCGCCUAACACUUCCAAUGCCGGUCCCAAGUCCGGAUAAAAGUGGAGGGGGCGG [C31U G13U], the self-cleavage is 0.05. Regarding CCGCCUAACACUCCCAAUGCCGGUCCCAAGUCCGGAUAAAAGUGGAGGGGGCGG [C31U G13C], the self-cleavage stood at 0.02. The same measure for CCGCCUAACACUGCCAAUGCCGGUCCCAAGUCCGGAUAAAAGUGGAGGGGGCGG [C31U]: 0.97; for CCGCCUAACACUGCCAAUGCCGGUCCCAACUCCGGAUAAAAGUGGAGGGGGCGG [C31U G30C]: 0.03. For the variant CCGCCUAACACUGCCAAUGCCGGUCCCAAUUCCGGAUAAAAGUGGAGGGGGCGG [C31U G30U], the self-cleavage was 0.03. As for CCGCCUAACACUGCCAAUGCCGGUCCCAAAUCCGGAUAAAAGUGGAGGGGGCGG [C31U G30A], the self-cleavage was 0.03. Consider CCGCCUAACACUGCCAAUGCCGGUCCCAAGUCCGGAUAAAAGUGGAGCGGGCGG [C31U G48C], for which the self-cleavage is 0.05. For the variant CCGCCUAACACUGCCAAUGCCGGUCCCAAGUCCGGAUAAAAGUGGAGUGGGCGG [C31U G48U], the self-cleavage amounted to 0.04.

As for CCGCCUAACACUGCCAAUGCCGGUCCCAAGUCCGGAUAAAAGUGGAGAGGGCGG [C31U G48A], the self-cleavage came to 0.05. With CCGCCUAACACUGCCAAUGCCGGUCCCAAGUACGGAUAAAAGUGGAGGGGGCGG [C31U C32A], the self-cleavage stood at 0.05. As to CCGCCUAACACUGCCAAUGCCGGUCCCAAGUUCGGAUAAAAGUGGAGGGGGCGG [C31U C32U], the self-cleavage came to 0.09. The same measure for CCGCCUAACACUGCCAAUGCCGGUCCCAAGUGCGGAUAAAAGUGGAGGGGGCGG [C31U C32G]: 0.08; for CCGCCUAACACUGCCAAUGCCGGUCCCAAGUCGGGAUAAAAGUGGAGGGGGCGG [C31U C33G]: 0.06; for CCGCCUAACACUGCCAAUGCCGGUCCCAAGUCAGGAUAAAAGUGGAGGGGGCGG [C31U C33A]: 0.08. As for CCGCCUAACACUGCCAAUGCCGGUCCCAAGUCUGGAUAAAAGUGGAGGGGGCGG [C31U C33U], the figure is 0.31; as for CCGCCUAAUACUGCCAAUGCCGGUCCCAAGCACGGAUAAAAGUGGAGGGGGCGG [C32A C9U], 0.05.

CCGCCUAAGACUGCCAAUGCCGGUCCCAAGCACGGAUAAAAGUGGAGGGGGCGG [C32A C9G]: the self-cleavage came out at 0.06. The same measure for CCGCCUAAAACUGCCAAUGCCGGUCCCAAGCACGGAUAAAAGUGGAGGGGGCGG [C32A C9A]: 0.05; for CCGCCUAACACUGCCAAUGCCGGUCCCAAGUCCGGAUAAAAGUGGAAGGGGCGG [C31U G47A]: 0.05. In the case of CCGCCUAACACUGCCAAUGCCGGUCCCAAGUCCGGAUAAAAGUGGAUGGGGCGG [C31U G47U], the self-cleavage was found to be 0.05. As to CCGCCUAACACUGCCAAUGCCGGUCCCAAGUCCGGAUAAAAGUGGACGGGGCGG [C31U G47C], the self-cleavage was 0.03. With CCGCCUAACACUGCCAAUGCCGGUCCCAAGUCCGGAUAAAAGUGGAGGGUGCGG [C31U G50U], the self-cleavage came out at 0.6. On to CCGCCUAACACUGCCAAUGCCGGUCCCAAGUCCGGAUAAAAGUGGAGGGAGCGG [C31U G50A], for which the self-cleavage worked out at 0.64. Turning to CCGCCUAACACUGCCAAUGCCGGUCCCAAGUCCGGAUAAAAGUGGAGGGCGCGG [C31U G50C], the self-cleavage came to 0.26. As for CCGCCUAACACUGCCAAUGCCGGUCCCAAGUCCGGAUAAAAAUGGAGGGGGCGG [C31U G42A], the figure is 0.09; as for CCGCCUAACACUGCCAAUGCCGGUCCCAAGUCCGGAUAAAAUUGGAGGGGGCGG [C31U G42U], 0.03; as for CCGCCUAACACUGCCAAUGCCGGUCCCAAGUCCGGAUAAAACUGGAGGGGGCGG [C31U G42C], 0.07.

(Values after the RNAGym collection of RNA variant scans (doi:10.1002/anie.201605470).)
